Test results as given in ChEMBL document CHEMBL2380254, “Optimization of tocotrienols as antiproliferative and antimigratory leads” (Eur J Med Chem, 2013).

What was measured:
Assay type in all cases: functional
LOX IMVI = test: Growth inhibition of human LOXIMVI cells after 48 hrs by sulforhodamine B assay
In short: (§1)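 NCI-60 screen: cells in RPMI 1640 with 5% FBS and 2 mM glutamine, 5000–40,000 cells/well, preincubated 24 h. Five concentrations (10-fold dilutions; 100 to 0.001 µM) applied for 48 h at 37 °C. TCA fixation, SRB stain, absorbance at 515 nm. Time-zero plates included; GI50 where 100×(T−T0)/(C−T0)=50.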

Malme-3M = test: Growth inhibition of human MALME-3M cells after 48 hrs by sulforhodamine B assay
In short: (§2)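 NCI-60 panel cells grown in RPMI 1640 with 5% FBS and 2 mM L-glutamine, seeded at 5000–40,000 cells/well and preincubated 24 h. Five 10-fold dilutions (0.001–100 µM) from DMSO stocks were added for 48 h at 37 °C. Adherent cells were fixed with cold TCA (10% final) for 60 min at 4 °C, stained with 0.4% SRB, and read at 515 nm. GI50 was set where 100×(T−T0)/(C−T0)=50.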

OVCAR-3 [1] = test: Growth inhibition of human OVCAR3 cells after 48 hrs by sulforhodamine B assay; conditions: OVCAR-3, 48 h; in short: as §2
NCI-H23 = test: Growth inhibition of human NCI-H23 cells after 48 hrs by sulforhodamine B assay; conditions: NCI-H23, 48 h; in short: as §2
OVCAR-3 [2] = test: Growth inhibition of human OVCAR3 cells assessed as cell growth at 10 uM after 48 hrs by sulforhodamine B assay; conditions: OVCAR-3, 48 h, read-out: Activity
In short: (§3)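 Single-dose NCI-60 screen: adherent cells in RPMI 1640 with 5% FBS were exposed to 10 µM for 48 h at 37 °C after a 24 h preincubation. They were fixed in situ with cold TCA (10% final), stained with 0.4% SRB in 1% acetic acid, solubilized in 10 mM Tris base, and read at 515 nm. Percent growth was taken relative to time-zero and control plates.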

ACHN = test: Growth inhibition of human ACHN cells assessed as cell growth at 10 uM after 48 hrs by sulforhodamine B assay; conditions: read-out: Activity
In short: (§4)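 NCI-60 single-dose screen at 10 µM: cells in RPMI 1640 with 5% FBS, preincubated 24 h, then exposed 48 h at 37 °C. TCA fixation (16% final for suspension cells), SRB staining, absorbance 515 nm. Percent growth relative to time-zero and untreated control plates; negative values indicate cell kill.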

OVCAR-5 = test: Growth inhibition of human OVCAR5 cells after 48 hrs by sulforhodamine B assay; conditions: OVCAR-5, 48 h; in short: as §2
[3] = Growth inhibition of human HCC2998 cells assessed as cell growth at 10 uM after 48 hrs by sulforhodamine B assay; conditions: HCC 2998, 48 h, read-out: Activity; in short: as §4
CCRF-CEM [4] = test: Growth inhibition of human CCRF-CEM cells after 48 hrs by sulforhodamine B assay; in short: as §1
COLO 205 = test: Growth inhibition of human COLO205 cells after 48 hrs by sulforhodamine B assay; conditions: COLO 205, 48 h; in short: as §1
UACC-257 = test: Growth inhibition of human UACC257 cells after 48 hrs by sulforhodamine B assay; conditions: UACC-257, 48 h
In short: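 NCI-60 five-dose screen. Cells were grown in RPMI 1640 with 5% FBS and 2 mM L-glutamine, plated at 5000–40,000 cells/well and incubated 24 h before dosing, with T0 plates TCA-fixed. DMSO stocks were diluted to doses of […] and exposed 48 h at 37 °C, 5% CO2. Cells were fixed with cold TCA (final 10%, 60 min, 4 °C), stained with 0.4% SRB in 1% acetic acid for 10 min, solubilized in 10 mM trizma base and read at 515 nm. GI50 is where 100×(T−T0)/(C−T0)=50.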

UACC-62 = test: Growth inhibition of human UACC62 cells assessed as cell growth at 10 uM after 48 hrs by sulforhodamine B assay; conditions: UACC-62, 48 h, read-out: Activity
In short: (§5)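 Single-dose NCI-60 test at 10 µM. Cells were grown in RPMI 1640 with 5% FBS and 2 mM L-glutamine, preincubated 24 h, with T0 plates TCA-fixed. Exposure was 48 h at 37 °C, 5% CO2. Cells were fixed with cold TCA (final 10%, 4 °C, 60 min), stained with SRB and read at 515 nm. Percent growth was taken relative to T0 and untreated control; negative values denote cell kill.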

HCT-15 = test: Growth inhibition of human HCT15 cells assessed as cell growth at 10 uM after 48 hrs by sulforhodamine B assay; conditions: HCT-15, 48 h, read-out: Activity; in short: as §4
MOLT-4 = test: Growth inhibition of human MOLT4 cells after 48 hrs by sulforhodamine B assay; conditions: MOLT-4, 48 h
In short: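 NCI-60 suspension lines in RPMI 1640 with 5% FBS and 2 mM L-glutamine, preincubated 24 h. A five-concentration 10-fold series (0.001–100 µM) was given for 48 h at 37 °C. Settled cells were fixed with 80% TCA (16% final), stained with SRB, and read at 515 nm. GI50 was taken where 100×(T−T0)/(C−T0)=50, with T0 plates fixed at drug addition.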

SK-MEL-28 = test: Growth inhibition of human SK-MEL-28 cells assessed as cell growth at 10 uM after 48 hrs by sulforhodamine B assay; conditions: SK-MEL-28, 48 h, read-out: Activity; in short: as §3
[5] = Growth inhibition of human EKVX cells assessed as cell growth at 10 uM after 48 hrs by sulforhodamine B assay; conditions: read-out: Activity; in short: as §4
SR [6] = test: Growth inhibition of human SR cells after 48 hrs by sulforhodamine B assay
In short: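 Suspension leukemia line in RPMI 1640 with 5% FBS and 2 mM L-glutamine, NCI-60 five-dose format ([…]), 48 h at 37 °C. Settled cells were fixed with 80% TCA (final 16%), stained with SRB and read at 515 nm. GI50 is where 100×(T−T0)/(C−T0)=50, with T0 measured at dosing.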

A498 = test: Growth inhibition of human A498 cells assessed as cell growth at 10 uM after 48 hrs by sulforhodamine B assay; conditions: A498, 48 h, read-out: Activity; in short: as §4
CCRF-CEM [7] = test: Growth inhibition of human CCRF-CEM cells assessed as cell growth at 10 uM after 48 hrs by sulforhodamine B assay; conditions: read-out: Activity; in short: as §4
SR [8] = test: Growth inhibition of human SR cells assessed as cell growth at 10 uM after 48 hrs by sulforhodamine B assay; conditions: read-out: Activity
In short: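 Suspension line in RPMI 1640 with 5% FBS, single 10 µM dose for 48 h. Settled cells were fixed with TCA (final 16%), then SRB-stained and read at 515 nm. Percent growth was taken versus T0 and control; negative values denote cytotoxicity.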

SNB-75 = test: Growth inhibition of human SNB75 cells assessed as cell growth at 10 uM after 48 hrs by sulforhodamine B assay; conditions: SNB-75, 48 h, read-out: Activity; in short: as §5
RXF 393 = test: Growth inhibition of human RXF393 cells assessed as cell growth at 10 uM after 48 hrs by sulforhodamine B assay; conditions: RXF 393, 48 h, read-out: Activity; in short: as §3

Compound | GI50 (LOX IMVI) [µM] | GI50 (Malme-3M) [µM] | GI50 (OVCAR-3 [1]) [µM] | GI50 (NCI-H23) [µM] | growth at 10 µM (OVCAR-3 [2]) [%] | growth at 10 µM (ACHN) [%] | GI50 (OVCAR-5) [µM] | growth at 10 µM [3] [%] | GI50 (CCRF-CEM [4]) [µM] | GI50 (COLO 205) [µM] | GI50 (UACC-257) [µM] | growth at 10 µM (UACC-62) [%] | growth at 10 µM (HCT-15) [%] | GI50 (MOLT-4) [µM] | growth at 10 µM (SK-MEL-28) [%] | GI50 (SR [6]) [µM] | growth at 10 µM (A498) [%] | growth at 10 µM (CCRF-CEM [7]) [%] | growth at 10 µM (SR [8]) [%] | growth at 10 µM (SNB-75) [%] | further results
CC(C)=CCC/C(C)=C/CC/C(C)=C/CC[C@]1(C)CCc2c3c(c(C)c(C)c2O1)OCN(CCCCCO)C3 | 6.07 | 6.9 | 6.71 | 6.67 | 65.2 | 101 | 5.93 | 60.8 | 7.83 | 3.39 | 6.97 | 99.2 | 105 | 5.87 | 99.7 | 4 | 97.4 | 54.9 | -44.4 | 70 | growth at 10 µM [5]: 90.6%
CC(C)=CCC/C(C)=C/CC/C(C)=C/CC[C@]1(C)CCc2c3c(cc(C)c2O1)OCN(C1CCN(Cc2ccccc2)CC1)C3 | 0.337 | 2.13 | 1.39 | 1.51 | -47.9 | 83.2 | 2.17 | -36.1 | 0.308 | 2 | 2.24 | 93.6 | 86.4 | 0.237 | 60 | 0.217 | 63.2 | 2.34 | -35 | 62.5 | growth at 10 µM [5]: 78%
CC(C)=CCC/C(C)=C/CC/C(C)=C/CC[C@]1(C)CCc2c3c(cc(C)c2O1)OCN(CCc1ccc(O)cc1)C3 | 2.09 | 7.06 | 3.56 | 6.82 | 36.4 | 91 | 6.11 | -84.7 | 1.75 | 0.958 | 7.33 |  | 80.4 | 2.42 | -83.8 | 1.37 | 100 | 2.75 | 1.96 | 44.4 | growth at 10 µM [5]: 90.7%
CC(C)=CCC/C(C)=C/CC/C(C)=C/CC[C@]1(C)CCc2c3c(cc(C)c2O1)OCN(CCCCCO)C3 | 6.07 | 6.9 | 6.71 | 6.67 | 54.6 | 81.6 | 5.93 | -48.5 | 7.83 | 3.39 | 6.97 | 93.2 | 62.3 | 5.87 | 34.7 | 4 | 89.7 | 38.4 | -16.9 | 74.8 | growth at 10 µM [5]: 90.5%
CC(C)=CCC/C(C)=C/CC/C(C)=C/CC[C@]1(C)CCc2c3c(c(C)c(C)c2O1)OCN(CCCCCCO)C3 | 2.83 | 2.78 | 2.82 | 2.84 |  | 68.6 | 2.76 | -63.7 | 2.73 | 2.83 | 3.45 | 86.7 | 38.4 | 2.92 | 63.1 | 2.7 | 111 | 5.83 | -34.8 | 62.8 | growth at 10 µM (RXF 393): 22.4%
COc1ccc(CCN2COc3cc(C)c4c(c3C2)CC[C@@](C)(CC/C=C(\C)CC/C=C(\C)CCC=C(C)C)O4)cc1OC | 1.77 | 2.03 | 2 | 1.85 | -22.9 | 75.7 | 1.86 | -87.2 | 3.32 | 1.79 | 5.58 | 91.7 | 57.4 | 2.32 | -55.6 | 2.3 | 83.2 | 0.64 | 4.1 | 45.2 | growth at 10 µM [5]: 85.5%
